Key:
[1] = target: Macrophage metalloelastase (Homo sapiens, UniProt P39900); experiment: Inhibition of human recombinant MMP12 catalytic domain Mca-Pro-Leu-Gly-Leu-Dpa-Ala-Arg-NH2 fluorogenic substrate
In short: (§1)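 Recombinant human catalytic domains (MMP-2; MMP-9 lacking fibronectin type II insert and MMP-12, both E. coli-expressed) at 10 ng per well with fluorogenic substrate. Buffer: 50 mM Tris pH 7.4, 0.2 M NaCl, 10 mM CaCl₂, ZnCl₂, 0.05% v/v Brij-35. Fluorescence rise (ex 320/em 440 nm) read for 15 min at 20 °C over inhibitor series up to 1000 nM (or 100 µM). IC50 by sigmoidal fit, triplicate.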

[2] = target: 72 kDa type IV collagenase (Homo sapiens, UniProt P08253); experiment: Inhibition of human recombinant MMP2 catalytic domain using Mca-Pro-Leu-Gly-Leu-Dpa-Ala-Arg-NH2 fluorogenic substrate; in short: as §1
[3] = target: Matrix metalloproteinase-9 (Homo sapiens, UniProt P14780); experiment: Inhibition of human recombinant MMP9 catalytic domain using Mca-Pro-Leu-Gly-Leu-Dpa-Ala-Arg-NH2 fluorogenic substrate; in short: as §1
Liver [4] = experiment: Drug uptake in HT1080 cells xenografted mouse liver after 90 mins; assay type: ADME, cell-based, HT-1080; details: in vivo, 1.5 h
In short: (§2)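 Male BALB/c nu/nu mice, 7–8 weeks old, were given (2–2.5)×10⁶ HT1080 cells s.c. in the right shoulder in Matrigel/EMEM (1:1). They were used 14–21 days later at tumor volume 0.3–0.6 mL. [¹⁸F]FB-ML5 was given alone or co-injected with 2.5 mg/kg ML5. Tissues were weighed and gamma-counted. SUVmean = tissue MBq/g ÷ (injected MBq/body weight g). n = 6 per group, mean ± SD, unpaired t-test.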

[5] = Drug uptake in HT1080 cells xenografted mouse assessed as heart to plasma ratio after 90 mins in presence of non-radioactive ML5; assay type: ADME, cell-based, HT-1080; details: heart and plasma
In short: (§3)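 Same HT1080 subcutaneous xenograft in male BALB/c nude mice. The tracer was co-injected with 2.5 mg/kg non-radioactive ML5 and scanned for 90 min. Organs and plasma were gamma-counted ex vivo at 90 min p.i. The tissue/plasma SUV_mean ratio was calculated. n = 6, mean SD, unpaired two-sided t-test against the group without ML5.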

Bone [6] = experiment: Drug uptake in HT1080 cells xenografted mouse bone after 90 mins in presence of non-radioactive ML5; assay type: ADME, cell-based, Bone element, HT-1080; details: in vivo, 1.5 h; in short: as §2
[7] = Drug uptake in HT1080 cells xenografted mouse assessed as large intestine to plasma ratio after 90 mins in presence of non-radioactive ML5; assay type: ADME, cell-based, HT-1080; details: large intestine and plasma; in short: as §3
Heart [8] = experiment: Drug uptake in HT1080 cells xenografted mouse heart after 90 mins; assay type: ADME, cell-based, HT-1080; details: in vivo, 1.5 h; in short: as §2
[9] = Drug uptake in HT1080 cells xenografted mouse assessed as heart to plasma ratio after 90 mins; assay type: ADME, cell-based, HT-1080; details: heart and plasma
In short: (§4)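 Male BALB/c nude mice, 7–8 weeks, with (2–2.5)×10⁶ HT1080 cells in Matrigel/EMEM injected subcutaneously into the right shoulder. Tracer injected when tumors reached 0.3–0.6 mL (14–21 days), followed by a 90 min microPET scan. Ex vivo: organs and plasma gamma-counted at 90 min p.i. SUV_mean for each tissue divided by plasma SUV_mean. n = 6, mean SD.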

Tumour [10] = experiment: Drug uptake in HT1080 cells xenografted mouse tumor after 90 mins in presence of non-radioactive ML5; assay type: ADME, Neoplasm, HT-1080; details: in vivo, 1.5 h; in short: as §2
[11] = Drug uptake in HT1080 cells xenografted mouse assessed as liver to plasma ratio after 90 mins; assay type: ADME, cell-based, HT-1080; details: liver and plasma; in short: as §4
Intestine [12] = experiment: Drug uptake in HT1080 cells xenografted mouse small intestine after 90 mins; assay type: ADME, cell-based, HT-1080; details: in vivo, 1.5 h; in short: as §2
Intestine [13] = experiment: Drug uptake in HT1080 cells xenografted mouse large intestine after 90 mins in presence of non-radioactive ML5; assay type: ADME, cell-based, HT-1080; details: in vivo, 1.5 h; in short: as §2
[14] = Drug uptake in HT1080 cells xenografted mouse assessed as tumor to plasma ratio after 90 mins; assay type: ADME, cell-based, HT-1080; details: tumor and plasma; in short: as §4
Heart [15] = experiment: Drug uptake in HT1080 cells xenografted mouse heart after 90 mins in presence of non-radioactive ML5; assay type: ADME, cell-based, HT-1080; details: in vivo, 1.5 h; in short: as §2
[16] = Drug uptake in HT1080 cells xenografted mouse assessed as liver to plasma ratio after 90 mins in presence of non-radioactive ML5; assay type: ADME, cell-based, HT-1080; details: liver and plasma; in short: as §3
Tumour [17] = experiment: Drug uptake in HT1080 cells xenografted mouse tumor after 90 mins; assay type: ADME, Neoplasm, HT-1080; details: in vivo, 1.5 h; in short: as §2
[18] = Drug uptake in HT1080 cells xenografted mouse assessed as bone to plasma ratio after 90 mins; assay type: ADME, cell-based, HT-1080; details: bone and plasma; in short: as §4
[19] = Drug uptake in HT1080 cells xenografted mouse assessed as large intestine to plasma ratio after 90 mins; assay type: ADME, cell-based, HT-1080; details: large intestine and plasma; in short: as §4
[20] = Drug uptake in HT1080 cells xenografted mouse assessed as bone to plasma ratio after 90 mins in presence of non-radioactive ML5; assay type: ADME, cell-based, HT-1080; details: bone and plasma; in short: as §3
[21] = Drug uptake in HT1080 cells xenografted mouse assessed as tumor to plasma ratio after 90 mins in presence of non-radioactive ML5; assay type: ADME, cell-based, HT-1080; details: tumor and plasma; in short: as §3
Lung [22] = experiment: Drug uptake in HT1080 cells xenografted mouse lung after 90 mins; assay type: ADME, cell-based, HT-1080; details: in vivo, 1.5 h; in short: as §2
Liver [23] = experiment: Drug uptake in HT1080 cells xenografted mouse liver after 90 mins in presence of non-radioactive ML5; assay type: ADME, cell-based, HT-1080; details: in vivo, 1.5 h; in short: as §2
Bone [24] = experiment: Drug uptake in HT1080 cells xenografted mouse bone after 90 mins; assay type: ADME, cell-based, Bone element, HT-1080; details: in vivo, 1.5 h; in short: as §2
Plasma [25] = experiment: Drug uptake in HT1080 cells xenografted mouse plasma assessed as parent compound after 90 mins; assay type: ADME, cell-based, HT-1080; details: in vivo, 1.5 h
In short: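 Parent fraction in plasma of control HT1080-bearing mice at 90 min p.i. Plasma (250 µL) was deproteinized with 750 µL ACN, centrifuged 3 min at 3000 rpm and filtered (0.22 µm). Analysed by semi-preparative reverse-phase HPLC with radioactivity detection; % intact tracer of total plasma radioactivity, n = 2.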

Plasma [26] = experiment: Drug uptake in HT1080 cells xenografted mouse plasma after 90 mins; assay type: ADME, cell-based, HT-1080; details: in vivo, 1.5 h; in short: as §2
Lung [27] = experiment: Drug uptake in HT1080 cells xenografted mouse lung after 90 mins in presence of non-radioactive ML5; assay type: ADME, cell-based, HT-1080; details: in vivo, 1.5 h; in short: as §2
[28] = Octanol-water partition coefficient, log P of the compound; assay type: physicochemical
In short: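 About 5 kBq [¹⁸F]FB-ML5 in saline was mixed with 495 µL PBS pH 7.4 and 500 µL n-octanol. Vortexed 5 min, centrifuged 5 min at 3000 rpm, then 100 µL of each layer gamma-counted. logP = log₁₀(cpm octanol/cpm aqueous), triplicate.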

Intestine [29] = experiment: Drug uptake in HT1080 cells xenografted mouse large intestine after 90 mins; assay type: ADME, cell-based, HT-1080; details: in vivo, 1.5 h; in short: as §2
Plasma [30] = experiment: Drug uptake in HT1080 cells xenografted mouse plasma after 90 mins in presence of non-radioactive ML5; assay type: ADME, cell-based, HT-1080; details: in vivo, 1.5 h; in short: as §2

Chain of Matrix metalloproteinase-9 (P14780 whole entry, the tested form may be a part): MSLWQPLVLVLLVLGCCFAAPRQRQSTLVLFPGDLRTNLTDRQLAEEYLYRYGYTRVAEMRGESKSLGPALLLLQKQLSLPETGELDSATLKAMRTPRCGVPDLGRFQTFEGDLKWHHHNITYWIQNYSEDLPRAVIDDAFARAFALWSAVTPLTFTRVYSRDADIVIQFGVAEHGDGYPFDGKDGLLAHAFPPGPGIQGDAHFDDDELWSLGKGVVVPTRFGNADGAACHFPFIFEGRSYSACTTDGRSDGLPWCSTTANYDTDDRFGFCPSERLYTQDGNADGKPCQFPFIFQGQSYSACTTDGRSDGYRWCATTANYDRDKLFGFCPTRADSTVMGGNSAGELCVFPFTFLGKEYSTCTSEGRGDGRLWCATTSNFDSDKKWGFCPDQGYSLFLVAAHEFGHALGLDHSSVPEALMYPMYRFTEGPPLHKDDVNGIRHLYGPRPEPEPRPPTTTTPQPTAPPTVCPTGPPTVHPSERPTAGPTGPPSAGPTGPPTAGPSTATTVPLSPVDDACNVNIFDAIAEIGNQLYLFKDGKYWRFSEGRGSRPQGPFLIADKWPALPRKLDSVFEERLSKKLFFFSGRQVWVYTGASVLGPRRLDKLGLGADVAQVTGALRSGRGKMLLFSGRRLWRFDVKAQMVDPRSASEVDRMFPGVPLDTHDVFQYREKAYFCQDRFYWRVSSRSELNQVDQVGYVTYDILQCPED
Chain of Macrophage metalloelastase (P39900 whole entry, the tested form may be a part): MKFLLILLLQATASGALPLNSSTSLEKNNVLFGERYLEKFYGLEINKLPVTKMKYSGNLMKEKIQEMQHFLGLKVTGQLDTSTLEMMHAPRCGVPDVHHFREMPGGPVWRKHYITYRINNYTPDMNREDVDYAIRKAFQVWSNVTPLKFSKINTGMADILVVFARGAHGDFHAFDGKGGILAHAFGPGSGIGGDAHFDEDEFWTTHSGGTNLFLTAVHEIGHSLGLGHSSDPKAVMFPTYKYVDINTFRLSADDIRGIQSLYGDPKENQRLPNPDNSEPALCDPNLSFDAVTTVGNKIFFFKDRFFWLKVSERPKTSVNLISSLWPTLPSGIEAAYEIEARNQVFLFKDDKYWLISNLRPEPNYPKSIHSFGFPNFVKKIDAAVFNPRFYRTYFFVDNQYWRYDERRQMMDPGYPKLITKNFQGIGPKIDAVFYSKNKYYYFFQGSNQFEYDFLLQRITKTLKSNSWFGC
Chain of 72 kDa type IV collagenase (P08253 whole entry, the tested form may be a part): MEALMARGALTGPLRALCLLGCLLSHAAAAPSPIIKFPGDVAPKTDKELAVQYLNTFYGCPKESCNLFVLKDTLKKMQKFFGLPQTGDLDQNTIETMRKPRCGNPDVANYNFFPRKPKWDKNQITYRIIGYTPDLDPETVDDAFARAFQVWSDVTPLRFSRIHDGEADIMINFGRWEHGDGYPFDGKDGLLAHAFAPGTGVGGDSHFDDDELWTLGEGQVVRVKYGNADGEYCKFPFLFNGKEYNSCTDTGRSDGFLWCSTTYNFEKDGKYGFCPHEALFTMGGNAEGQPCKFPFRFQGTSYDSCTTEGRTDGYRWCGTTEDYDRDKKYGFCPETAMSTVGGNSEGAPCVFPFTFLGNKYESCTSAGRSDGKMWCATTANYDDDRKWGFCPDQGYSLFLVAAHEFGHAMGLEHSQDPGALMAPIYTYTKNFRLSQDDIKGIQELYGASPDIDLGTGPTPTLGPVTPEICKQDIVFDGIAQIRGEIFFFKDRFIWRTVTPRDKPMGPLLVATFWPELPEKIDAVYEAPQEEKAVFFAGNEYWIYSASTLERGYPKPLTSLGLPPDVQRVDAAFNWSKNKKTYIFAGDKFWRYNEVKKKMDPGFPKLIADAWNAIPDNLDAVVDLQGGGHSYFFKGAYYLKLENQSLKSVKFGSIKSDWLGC

An IC50 [1] of 0.002 µM, an IC50 [2] of 0.0074 µM and an IC50 [3] of 0.0195 µM were found for `CC(C)C[C@H](CC(=O)NO)C(=O)N[C@@H](Cc1ccccc1)C(=O)N[C@@H](CCCCN)C(N)=O` in this work.
An IC50 [1] of 0.138 µM, an IC50 [2] of 0.0125 µM and an IC50 [3] of 0.0315 µM were found for `CC(C)C[C@H](CC(=O)NO)C(=O)N[C@@H](Cc1ccccc1)C(=O)N[C@@H](CCCCNC(=O)c1ccc(F)cc1)C(N)=O` in this work.
An IC50 [3] of 1.49 µM was found for `CC(C)C[C@H](CC(=O)NOC(=O)c1ccc(F)cc1)C(=O)N[C@@H](Cc1ccccc1)C(=O)N[C@@H](CCCCNC(=O)c1ccc(F)cc1)C(N)=O` in this work.
An SUV (Liver [4]) of 4.58, a Kp at 1.5 h [5] of 0.235 and an SUV (Bone [6]) of 0.017 were found for `CC(C)C[C@H](CC(=O)NO)C(=O)N[C@@H](Cc1ccccc1)C(=O)N[C@@H](CCCCNC(=O)c1ccc([18F])cc1)C(N)=O` in this work. It also gave a Kp at 1.5 h [7] of 14.8, an SUV (Heart [8]) of 0.111 and a Kp at 1.5 h [9] of 0.482. It also gave an SUV (Tumour [10]) of 0.041, a Kp at 1.5 h [11] of 19.2 and an SUV (Intestine [12]) of 5.207. It also gave an SUV (Intestine [13]) of 2.75, a Kp at 1.5 h [14] of 0.597 and an SUV (Heart [15]) of 0.043. For the same molecule, the Kp at 1.5 h [16] was 10.9, the SUV (Tumour [17]) was 0.145 and the Kp at 1.5 h [18] was 0.179. It also gave a Kp at 1.5 h [19] of 7.83, a Kp at 1.5 h [20] of 0.09 and a Kp at 1.5 h [21] of 0.231. The SUV (Lung [22]) was 0.254, the SUV (Liver [23]) was 2 and the SUV (Bone [24]) was 0.041. For the same molecule, the Drug uptake (Plasma [25]) was 23.2%, the SUV (Plasma [26]) was 0.238 and the SUV (Lung [27]) was 0.106. The logP [28] was 1.11, the SUV (Intestine [29]) was 1.8 and the SUV (Plasma [30]) was 0.185.
